ChEMBL document CHEMBL1154664, “From serendipity to rational antituberculosis drug discovery of mefloquine-isoxazole carboxylic acid esters” (J Med Chem, 2009)
In brackets after ≈: the same amount, converted by molar mass.

Columns and labels:
[1] = system: Mycobacterium tuberculosis; assay: Antitubercular activity against Mycobacterium tuberculosis H37Rv at pH 6.8 by Alamar blue susceptibility assay; type: functional
How it was run: (§1)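 Replicating M. tuberculosis H37Rv cultures; MIC by microplate Alamar Blue assay (MABA) at pH 6.8, run as previously described.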

[2] = system: Mycobacterium tuberculosis; assay: Antitubercular activity against Mycobacterium tuberculosis H37Rv by low oxygen recovery assay; type: functional
How it was run: (§2)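 Nonreplicating M. tuberculosis H37Rv cultures; MIC determined by low oxygen recovery assay (LORA), run as previously described.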

Vero = assay: Cytotoxicity against african green monkey Vero cells after 72 hrs; type: cell-based; conditions: Chlorocebus sabaeus
How it was run: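 VERO green monkey kidney cells exposed to compound for 72 h.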

[3] = Selectivity index, ratio of IC50 for Vero cells to IC50 for Mycobacterium tuberculosis H37Rv by Alamar blue susceptibility assay; type: toxicity, cell-based; conditions: monkey, read-out: Ratio IC50
[4] = Selectivity index, ratio of IC50 for Vero cells to IC50 for Mycobacterium tuberculosis H37Rv by low oxygen recovery assay; type: toxicity, cell-based; conditions: monkey, read-out: Ratio IC50
[5] = Half life in BALB/c mouse at 400 mg/kg, po; type: ADME, organism-based; design: dose 400 mg/kg, route oral; conditions: in vivo
How it was run: (§3)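 Female BALB/c mice (20-22 g), groups of twelve, single oral 400 mg/kg dose as a 20 mg/mL suspension in 0.5% carboxymethyl cellulose. Retro-orbital blood at 0, 15, 30, 45, 90 and 120 min. Plasma obtained by centrifugation, then precipitated with three volumes of acetonitrile containing internal standard. Parent and metabolites quantified by LC-MS-MS using positive electrospray and selected reaction monitoring.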

[6] = Cmax in BALB/c mouse at 400 mg/kg, po; type: ADME, organism-based; design: dose 400 mg/kg, route oral; conditions: in vivo; how it was run: as §3
[7] = AUC in BALB/c mouse at 400 mg/kg, po; type: ADME, organism-based; design: dose 400 mg/kg, route oral; conditions: plasma; how it was run: as §3
Mus musculus [8] = assay: Cmax in BALB/c mouse assessed as 2,8-bis(trifluoromethyl)quinol in-4-ol at 400 mg/kg, po; type: ADME, organism-based; design: dose 400 mg/kg, route oral; conditions: in vivo; how it was run: as §3
Mus musculus [9] = assay: Tmax in BALB/c mouse assessed as 2,8-bis(trifluoromethyl)quinol in-4-ol at 400 mg/kg, po; type: ADME, organism-based; design: dose 400 mg/kg, route oral; conditions: in vivo; how it was run: as §3
Mus musculus [10] = assay: Plasma concentration in BALB/c mouse assessed as 5-((2,8-bis(trifluoromethyl)qu inolin-4-yloxy)methyl)isoxazole-3-carboxylic acid at 400 mg/kg, po after 3 hrs; type: ADME, organism-based; design: dose 400 mg/kg, route oral; conditions: in vivo
Mus musculus [11] = assay: Plasma concentration in BALB/c mouse assessed as 5-((2,8-bis(trifluoromethyl)qu inolin-4-yloxy)methyl)isoxazole-3-carboxylic acid at 400 mg/kg, po after 30 mins; type: ADME, organism-based; design: dose 400 mg/kg, route oral; conditions: in vivo, 0.5 h; how it was run: as §3
Mus musculus [12] = assay: Plasma concentration in BALB/c mouse assessed as 5-((2,8-bis(trifluoromethyl)qu inolin-4-yloxy)methyl)isoxazole-3-carboxylic acid at 400 mg/kg, po after 90 mins; type: ADME, organism-based; design: dose 400 mg/kg, route oral; conditions: in vivo, 1.5 h; how it was run: as §3
[13] = system: Mycobacterium tuberculosis; assay: Antitubercular activity against replicating Mycobacterium tuberculosis; type: functional; how it was run: as §1
[14] = system: Mycobacterium tuberculosis; assay: Antitubercular activity against non replicating Mycobacterium tuberculosis; type: functional; how it was run: as §2
[15] = system: Mycobacterium tuberculosis; assay: Antitubercular activity against Mycobacterium tuberculosis infected in macrophages assessed as reduction in colony forming unit; type: functional
Mus musculus [16] = assay: Cmax in BALB/c mouse assessed as E-Ethyl 5-[2-(4-quinolinyl)eth enyl]-3-isoxazolecarboxylate at 400 mg/kg, po; type: ADME, organism-based; design: dose 400 mg/kg, route oral; conditions: in vivo; how it was run: as §3

SMILES	MIC [1]	MIC [2]	IC50 (Vero)	selectivity ratio [3]	selectivity ratio [4]	further results
CCOC(=O)c1cc(COc2cc(C(F)(F)F)nc3c(C(F)(F)F)cccc23)on1	0.9 µM (≈ 0.391 µg/mL)	12.2 µM (≈ 5.3 µg/mL)	> 128 µM	> 144	> 10.5	half-life [5]: 1.6 h; Cmax [6]: 1 µM; AUC [7]: 2.2 µM·h; Cmax (Mus musculus [8]): 2710 ng/mL; Tmax (Mus musculus [9]): 0.5 h; Cp (Mus musculus [10]): 100 ng/mL; Cp (Mus musculus [11]): 400 ng/mL; Cp (Mus musculus [12]): 26 ng/mL; MIC [13]: 0.9 µM (≈ 0.391 µg/mL); MIC [14]: 12.2 µM (≈ 5.3 µg/mL); EC90 [15]: 4.1 µM; Cmax (Mus musculus [16]): 30 ng/mL
CCOC(=O)c1cc(C(C)(C)Oc2cc(C(F)(F)F)nc3c(C(F)(F)F)cccc23)on1	6.8 µM (≈ 3.14 µg/mL)	22.1 µM (≈ 10.2 µg/mL)	23 µM	0.6	1	–
CCOC(=O)c1cc(CCc2cc(C(F)(F)F)nc3c(C(F)(F)F)cccc23)on1	5.7 µM (≈ 2.46 µg/mL)	12.6 µM (≈ 5.45 µg/mL)	> 128 µM	> 22.5	> 10.2	–
CCOC(=O)c1cc(/C=C\c2ccnc3ccccc23)on1	0.6 µM (≈ 0.177 µg/mL)	3 µM (≈ 0.883 µg/mL)	> 128 µM	> 213	> 42.7	–
CCOC(=O)c1cc(/C=C\c2cc(C(F)(F)F)nc3ccc(C(F)(F)F)cc23)on1	–	–	> 128 µM	–	–	–
CCOC(=O)c1cc(/C=C/c2ccnc3ccccc23)on1	0.2 µM (≈ 0.0589 µg/mL)	2.6 µM (≈ 0.765 µg/mL)	> 128 µM	> 640	> 49.2	half-life [5]: 1.9 h; Cmax [6]: 61.7 µM; AUC [7]: 156 µM·h
CCOC(=O)c1cc(C(=O)Nc2cc(C(F)(F)F)nc3c(C(F)(F)F)cccc23)on1	29.5 µM (≈ 13.2 µg/mL)	> 128 µM	> 128 µM	> 4.3	–	–
CCOC(=O)c1cc(/C=C/c2cc(C(F)(F)F)nc3c(C(F)(F)F)cccc23)on1	2.7 µM (≈ 1.16 µg/mL)	38.9 µM (≈ 16.7 µg/mL)	> 128 µM	> 47.5	> 3.3	–
CCOC(=O)c1cc(C(Oc2cc(C(F)(F)F)nc3c(C(F)(F)F)cccc23)c2ccccc2)on1 (stereo not drawn)	> 128 µM	> 128 µM	> 128 µM	–	–	–
O=C(O)c1cc(/C=C/c2ccnc3ccccc23)on1	–	–	> 128 µM	–	–	–
CCOC(=O)c1cc(C(C)Oc2cc(C(F)(F)F)nc3c(C(F)(F)F)cccc23)on1 (stereo not drawn)	4.2 µM (≈ 1.88 µg/mL)	20.7 µM (≈ 9.28 µg/mL)	> 128 µM	> 30.5	> 6.2	–
CCOC(=O)c1cc(CCc2ccnc3ccccc23)on1	2.7 µM (≈ 0.8 µg/mL)	22.5 µM (≈ 6.67 µg/mL)	> 128 µM	> 47.5	> 5.7	–
CCOC(=O)c1cc(/C=C\c2ccnc3ccc(OC)cc23)on1	1.6 µM (≈ 0.519 µg/mL)	2 µM (≈ 0.649 µg/mL)	> 128 µM	> 80	> 64	–
CCOC(=O)c1cc(/C=C/c2ccnc3ccc(OC)cc23)on1	0.4 µM (≈ 0.13 µg/mL)	1.1 µM (≈ 0.357 µg/mL)	> 128 µM	> 320	> 116	–
CCOC(=O)c1cc(/C=C/c2ccc3ncccc3c2)on1	0.9 µM (≈ 0.265 µg/mL)	9.3 µM (≈ 2.74 µg/mL)	> 128 µM	> 142	> 13.8	–
CCOC(=O)c1cc(-c2cc(C(F)(F)F)nc3c(C(F)(F)F)cccc23)on1	16.5 µM (≈ 6.67 µg/mL)	48.1 µM (≈ 19.4 µg/mL)	> 128 µM	> 7.8	> 2.7	–
CCCCC(Oc1cc(C(F)(F)F)nc2c(C(F)(F)F)cccc12)c1cc(C(=O)OCC)no1 (stereo not drawn)	116 µM (≈ 56.8 µg/mL)	11.9 µM (≈ 5.84 µg/mL)	42.7 µM	0.3	3.6	–
CCOC(=O)c1cc(/C=C\c2ccc3ncccc3c2)on1	1.3 µM (≈ 0.383 µg/mL)	12.4 µM (≈ 3.65 µg/mL)	> 128 µM	> 98.4	> 10.3	–
OC(c1cc(C(F)(F)F)nc2c(C(F)(F)F)cccc12)C1CCCCN1 (stereo not drawn) [MEFLOQUINE]	13 µM (≈ 4.92 µg/mL)	7 µM (≈ 2.65 µg/mL)	11 µM	0.9	1.6	–
CO[C@H]1/C=C/O[C@@]2(C)Oc3c(C)c(O)c4c(O)c(c(/C=N/N5CCN(C)CC5)c(O)c4c3C2=O)NC(=O)/C(C)=C\C=C\[C@H](C)[C@H](O)[C@@H](C)[C@@H](O)[C@@H](C)[C@H](OC(C)=O)[C@@H]1C [RIFAMPIN]	0.1 µM (≈ 0.0823 µg/mL)	2 µM (≈ 1.65 µg/mL)	–	1220	61	–
